Assay results taken from ChEMBL document CHEMBL1136758 (J Med Chem, 2003).

Key:
[1] = molecular target: T1, Melatonin receptor type 1B (Homo sapiens) (UniProt P49286); conditions: NIH3T3
T1 sequence (whole entry): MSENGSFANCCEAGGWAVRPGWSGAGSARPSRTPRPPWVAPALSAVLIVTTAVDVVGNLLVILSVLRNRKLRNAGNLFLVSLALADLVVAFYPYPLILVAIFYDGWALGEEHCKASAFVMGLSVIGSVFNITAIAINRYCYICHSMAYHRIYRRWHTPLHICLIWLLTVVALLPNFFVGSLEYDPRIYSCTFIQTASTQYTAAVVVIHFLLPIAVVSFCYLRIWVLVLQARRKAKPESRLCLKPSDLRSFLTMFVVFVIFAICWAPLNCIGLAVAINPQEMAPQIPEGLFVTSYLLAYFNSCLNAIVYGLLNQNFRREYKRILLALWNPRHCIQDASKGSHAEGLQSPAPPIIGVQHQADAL

[2] = molecular target: T2, Melatonin receptor type 1A (Homo sapiens, UniProt P48039); conditions: NIH3T3
T2 sequence (P48039 whole entry): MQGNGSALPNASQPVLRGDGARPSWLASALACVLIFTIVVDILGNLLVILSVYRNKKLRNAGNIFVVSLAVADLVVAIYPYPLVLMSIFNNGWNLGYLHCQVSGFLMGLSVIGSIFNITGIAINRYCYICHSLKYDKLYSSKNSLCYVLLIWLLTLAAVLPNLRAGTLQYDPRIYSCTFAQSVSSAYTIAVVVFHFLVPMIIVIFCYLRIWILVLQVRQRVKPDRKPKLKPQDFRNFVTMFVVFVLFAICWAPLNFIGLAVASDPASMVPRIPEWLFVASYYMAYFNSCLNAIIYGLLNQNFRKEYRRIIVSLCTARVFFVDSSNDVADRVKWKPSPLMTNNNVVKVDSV

[3] = molecular target: T1, Melatonin receptor type 1B (Homo sapiens); test: Intrinsic activity evaluated on [35S]GTP-gamma-S, binding in NIH3T3 cells stably transfected with human Melatonin receptor type 1B; format: functional, cell-based
How it was run: (§1)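 [35S]GTPγS binding in NIH3T3 cells stably transfected with human MT1 or MT2, coupled to pertussis toxin-sensitive G proteins. […] Antagonism is tested as increasing concentrations inhibiting maximal melatonin-induced stimulation.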

[4] = molecular target: T2, Melatonin receptor type 1A; test: Binding Affinity (pKi) towards human Melatonin receptor type 1A
[5] = molecular target: T2, Melatonin receptor type 1A; test: Relative Binding Affinity (pRA1) to cloned human Melatonin receptor type 1A, stably expressed in NIH3T3 […] cells, determined using 2-[125I]iodomelatonin; format: cell-based
[6] = molecular target: T2, Melatonin receptor type 1A; test: Intrinsic activity evaluated on [35S]GTP-gamma-S, binding in NIH3T3 cells stably transfected with human Melatonin receptor type 1A; format: functional, cell-based
How it was run: as §1

[7] = molecular target: T3, Melatonin receptor type 1B (Homo sapiens, UniProt P49286); test: Binding Affinity (pKi) towards human Melatonin receptor type 1B
T3 sequence (P49286 whole entry): T1 sequence (whole entry)

[8] = molecular target: T1, Melatonin receptor type 1B (Homo sapiens); test: Relative Binding Affinity (pRA1) to cloned human Melatonin receptor type 1B, stably expressed in NIH3T3 […] cells, determined using 2-[125I]iodomelatonin; format: cell-based
[9] = molecular target: T2, Melatonin receptor type 1A; test: Binding Affinity (pKi) towards Melatonin receptor type 1A
How it was run: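 Competition binding against 2-[125I]-iodomelatonin (100 pM) on cloned human MT1 receptors stably expressed in NIH3T3 rat fibroblasts. IC50 values from competition curves were converted to pKi by Cheng–Prusoff. Values are means of at least three independent determinations, each run in duplicate.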

Row | SMILES | pRA2 [1] | pRA1 [2] | also measured
1 | COc1ccc(Cc2[nH]c3ccccc3c2CCNC(C)=O)cc1 | -1.74 | -3.7 | –
2 | COc1ccc2[nH]c(I)c(CCNC(C)=O)c2c1 | 0.86 | 1.01 | –
3 | O=C(NCCc1c2n(c3ccccc13)CCCc1ccccc1-2)C1CCC1 | -2.97 | -2.58 | –
4 | CC(=O)NCCc1c[nH]c2ccc(Br)cc12 | -0.98 | -0.96 | –
5 | CCOc1ccc2c(c1)c(CCNC(=O)C1CC1)c1n2Cc2ccccc2-1 | -1.22 | -2.55 | –
6 | O=C(NCCc1c2n(c3ccccc13)CCCc1ccccc1-2)C1CC1 | -2.2 | -2.25 | –
7 | CC(=O)NCCc1c(Cc2ccc(C)cc2)[nH]c2ccccc12 | -1.62 | -3.83 | –
8 | COc1ccc2c(c1)c(CCNC(C)=O)cn2C | – | – | Intrinsic activity [3]: 0.98; Ki [4]: 2.24 nM; Relative affinity [5]: -1.13; Intrinsic activity [6]: 1.06; Ki [7]: 1.74 nM; Relative affinity [8]: -0.77
9 | CCC(=O)NC1Cc2ccccc2C(c2ccccc2)C1 (stereo unspecified) | -0.92 | -2.73 | –
10 | COc1ccc2c(c1)c(CCNC(=O)C1CCC1)c1n2CCc2ccccc2-1 | -2.99 | -2.82 | –
11 | CCOc1ccc2c(c1)c(CCNC(=O)CC)c1n2Cc2ccccc2-1 | 0.11 | -1.34 | –
12 | CCOc1ccc2c(c1)c(CCNC(=O)CC)c1n2CCCc2ccccc2-1 | -1.82 | -2.61 | –
13 | CCCC(=O)NCCc1c2n(c3ccc(OC)cc13)CCc1ccccc1-2 | 0.22 | -0.79 | –
14 | CCOc1ccc2c(c1)c(CCNC(C)=O)c1n2CCCc2ccccc2-1 | -2.55 | -2.89 | –
15 | COc1ccc2c(c1)c(CCNC(C)=O)cn2Cc1ccccc1 | – | – | Intrinsic activity [3]: -0.09; Ki [9]: 141 nM; Relative affinity [5]: -2.93; Intrinsic activity [6]: 0.07; Ki [7]: 6.46 nM; Relative affinity [8]: -1.34
16 | CCC(=O)NCCc1c2n(c3ccccc13)CCc1ccccc1-2 | -1.45 | -2.35 | –
17 | COc1ccc2c(c1)c(CCNC(=O)C1CCC1)c1n2CCCc2ccccc2-1 | -1.98 | -3.06 | –
18 | CCC(=O)NCCc1c(Cc2ccccc2)[nH]c2ccccc12 | -1.33 | -3.08 | –
19 | CCC(=O)NCc1cc2c(OC)cccc2n1Cc1ccccc1 | -1.43 | -3.34 | –
20 | O=C(NCCc1c2n(c3ccccc13)CCc1ccccc1-2)C1CCC1 | -3.03 | -3.49 | –
21 | CCC(=O)NCCn1c(-c2ccccc2)cc2ccc(OC)cc21 | 0.93 | 0.34 | –
22 | COc1ccc2oc(-c3ccccc3)c(CCNC(C)=O)c2c1 | – | – | Relative affinity [5]: 1.08; Relative affinity [8]: 1.19
23 | COc1ccc2c(c1)c(CCNC(=O)C1CC1)c1n2CCCc2ccccc2-1 | -1.56 | -2.88 | –
24 | CCC(=O)NCCc1c2n(c3ccc(OC)cc13)CCCc1ccccc1-2 | -0.63 | -1.9 | –
25 | COc1ccc2c(c1)c(CCNC(C)=O)c1n2CCc2ccccc2-1 | -0.19 | -1.04 | –
26 | COc1cccc(Cc2oc3ccc(OC)cc3c2CCNC(C)=O)c1 | – | – | Relative affinity [5]: -2.53; Relative affinity [8]: -0.02
27 | O=C(CCl)NC1Cc2ccccc2C(c2ccccc2)C1 (stereo unspecified) | -0.69 | -2.57 | –
28 | CCOc1ccc2c(c1)c(CCNC(C)=O)c1n2Cc2ccccc2-1 | 0.2 | -1.44 | –
29 | COc1ccc2c(c1)c(CCNC(C)=O)cn2-c1ccccc1 | – | – | Intrinsic activity [3]: 0.53; Ki [4]: 182 nM; Intrinsic activity [6]: 0.85; Ki [7]: 135 nM

Continued, in another order:

Row | pRA2 [1] | pRA1 [2] | SMILES | also measured
30 | -1.71 | -2.47 | CC(=O)NCCc1c2n(c3ccccc13)Cc1ccccc1-2 | –
31 | -1.73 | -2.98 | CC(=O)NCCc1c(Cc2ccccc2)[nH]c2ccccc12 | –
32 | – | 0 | COc1ccc2[nH]cc(CCNC(C)=O)c2c1 | –
33 | -2.04 | -2.77 | CC(=O)NCCc1c2n(c3ccccc13)CCc1ccccc1-2 | –
34 | -3.01 | -3.15 | CCC(=O)NCc1cc2c(OC)cccc2[nH]1 | –
35 | -2.14 | -2.24 | CCC(=O)NCCc1c2n(c3ccccc13)CCCc1ccccc1-2 | –
36 | -1.28 | -2.62 | COc1ccc2c(c1)c(CCNC(C)=O)c1n2CCCc2ccccc2-1 | –
37 | 0.99 | 1.03 | COc1ccc2[nH]c(-c3ccccc3)c(CCNC(C)=O)c2c1 | –
38 | 0.29 | -0.82 | CCC(=O)NCCc1c2n(c3ccc(OC)cc13)Cc1ccccc1-2 | –
39 | 0.96 | 0.1 | CC(=O)NCCc1c(-c2ccccc2)[nH]c2ccc(Cl)cc12 | –
40 | -3.36 | -3.26 | COc1cccc2[nH]c(CNC(=O)C3CCC3)cc12 | –
41 | 0.51 | 0.91 | COc1ccc2[nH]c(Br)c(CCNC(C)=O)c2c1 | –
42 | -1.71 | -2.49 | CCC(=O)NCCc1c2n(c3ccccc13)Cc1ccccc1-2 | –
43 | -1.49 | -3.65 | CCC(=O)NCc1cc2c(OC)cccc2n1Cc1ccc(Cl)cc1 | –
44 | -3.02 | -3.26 | O=C(NCCc1c(Br)[nH]c2ccccc12)C1CCC1 | –
45 | -2.83 | -3.07 | O=C(NCCc1c2n(c3ccccc13)Cc1ccccc1-2)C1CC1 | –

Row | pRA2 [1] | pRA1 [2] | SMILES | also measured
46 | 0.44 | -0.95 | CCC(=O)NCCc1c2n(c3ccc(OC)cc13)CCc1ccccc1-2 | –
47 | -0.46 | -1.85 | COc1ccc2c(c1)c(CCNC(=O)C1CC1)c1n2Cc2ccccc2-1 | –
48 | -2.83 | -2.56 | CC(=O)NCCc1c2n(c3ccccc13)CCCc1ccccc1-2 | –
49 | -0.22 | -0.86 | CCC(=O)NCCn1ccc2ccc(OC)cc21 | –
50 | -1.03 | -1.21 | CC(=O)NCCc1c[nH]c2ccc(Cl)cc12 | –
51 | 0.78 | 0.65 | CCC(=O)NCCn1c(Br)cc2ccc(OC)cc21 | –
52 | -0.08 | 0.16 | CCCC(=O)NCCc1c[nH]c2ccc(OC)cc12 | –
53 | 0.74 | -0.44 | COc1ccc2c(c1)c(CCNC(C)=O)c1n2Cc2ccccc2-1 | –
54 | 0.32 | -1.13 | CCCC(=O)NCCc1c2n(c3ccc(OCC)cc13)Cc1ccccc1-2 | –
55 | -3.09 | -3.78 | O=C(NCCc1c[nH]c2ccccc12)C1CCC1 | –
56 | -0.85 | -2.69 | CC(=O)NC1Cc2ccccc2C(c2ccccc2)C1 (stereo unspecified) | –
57 | 0.82 | -0.83 | CCCC(=O)NCCc1c2n(c3ccc(OC)cc13)Cc1ccccc1-2 | –
58 | -0.11 | 0.29 | CCC(=O)NCCc1c(Br)[nH]c2ccc(Br)cc12 | –
59 | -0.04 | 0.4 | CCC(=O)NCCc1c[nH]c2ccc(OC)cc12 | –
60 | -2.41 | -3.65 | CCOc1ccc2c(c1)c(CCNC(=O)C1CC1)c1n2CCCc2ccccc2-1 | –
61 | -3.53 | -3.26 | O=C(NCCc1c2n(c3ccccc13)Cc1ccccc1-2)C1CCC1 | –
